This note sets out measurements from BindingDB's records for doi:10.1021/jm049337s (Leiden/Amsterdam Center For Drug Research, 2005).

The target of assay [1] is T1, Adenosine receptor A1 (Homo sapiens, UniProt P30542).
T1 sequence (P30542 whole entry): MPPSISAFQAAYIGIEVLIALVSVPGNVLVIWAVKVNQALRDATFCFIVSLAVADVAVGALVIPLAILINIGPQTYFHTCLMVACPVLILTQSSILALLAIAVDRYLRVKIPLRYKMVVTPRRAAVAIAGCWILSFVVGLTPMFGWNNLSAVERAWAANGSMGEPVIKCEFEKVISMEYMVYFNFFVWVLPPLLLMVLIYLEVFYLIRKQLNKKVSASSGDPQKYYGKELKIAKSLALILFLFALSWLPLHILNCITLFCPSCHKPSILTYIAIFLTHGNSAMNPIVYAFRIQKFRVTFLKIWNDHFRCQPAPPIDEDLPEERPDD
The assay can be described thus: Association constant for [3H]CCPA binding to Adenosine A1 receptor in the presence of compound. The note with it: read-out: kon (M-1-s-1). Put shortly:
(§1)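 Kinetics on membranes (30 µg) from CHO cells expressing recombinant human A1 receptors, using [3H]CCPA at 1 nM, with or without compound. Association was started by adding membranes to the radioligand. For dissociation, membranes were preloaded with radioligand for 60 min at 25 °C, then 100 µM 8-cyclopentyltheophylline was added. Bound ligand was separated by GF/B filtration and counted by scintillation; t1/2 and rate constants were derived.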

The target in assay [2] is T1, Adenosine receptor A1. Nature of the assay: Dissociation constant for [3H]-CCPA binding to Adenosine A1 receptor in the presence of compound. The essentials:
as §1

As usually defined, the kon is the second-order rate constant of association. Broadly, the koff is a measure of how fast the partners let go of each other. As for `c1ccc(-c2n/c(=N/C3CCCC3)sn2-c2ccccc2)cc1`, at Adenosine receptor A1 [1], the association rate constant (kon) turned out to be 4.16e+06 M⁻¹ s⁻¹. Besides, the koff at Adenosine receptor A1 [2] worked out at 0.001 s⁻¹.
